Values after ≈ are worked out from the molar mass of the structure shown.
Tests used:
Assay type in all cases: functional
Bacillus cereus [1] = experiment: Antibacterial activity against Bacillus cereus CIP 6624 after 18 hrs by agar dilution method; conditions: CIP 6624, 18 h
Outline: (§1)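 Agar-dilution MIC against Gram-positive strains. Compounds in DMSO, geometric dilutions giving final 100−0.75 mg/L in Mueller Hinton agar. Strains grown 18 h at 37 °C in trypticase soy broth, diluted in sterile water, spotted by Steers inoculator (about 1000 UFC/spot). Plates incubated 18 h at 37 °C; DMSO blank; ofloxacin positive control. MIC = lowest concentration with no visible growth.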

Bacillus cereus [2] = experiment: Antibacterial activity against Bacillus cereus N190 after 18 hrs by agar dilution method; conditions: N190, 18 h; outline: as §1
Bacillus cereus [3] = experiment: Antibacterial activity against Bacillus cereus N258 after 18 hrs by agar dilution method; conditions: N258, 18 h; outline: as §1
Bacillus cereus [4] = experiment: Antibacterial activity against Bacillus cereus N349 after 18 hrs by agar dilution method; conditions: N349, 18 h; outline: as §1
Bacillus spizizenii = experiment: Antibacterial activity against Bacillus subtilis ATCC 6633 after 18 hrs by agar dilution method; conditions: ATCC 6633, 18 h; outline: as §1
Corynebacterium striatum = experiment: Antibacterial activity against Corynebacterium striatum N840 after 18 hrs by agar dilution method; conditions: N840, 18 h; outline: as §1
Enterococcus avium = experiment: Antibacterial activity against Enterococcus avium CIP 104053 after 18 hrs by agar dilution method; conditions: CIP 104053, 18 h; outline: as §1
[5] = system: Enterococcus casseliflavus; experiment: Antibacterial activity against Enterococcus casseliflavus N487 after 18 hrs by agar dilution method; conditions: N487, 18 h; outline: as §1
[6] = system: Enterococcus casseliflavus; experiment: Antibacterial activity against Enterococcus casseliflavus CIP 103018 after 18 hrs by agar dilution method; conditions: CIP 103018, 18 h; outline: as §1
Enterococcus durans = experiment: Antibacterial activity against Enterococcus durans CIP 104999 after 18 hrs by agar dilution method; conditions: CIP 104999, 18 h; outline: as §1
Enterococcus faecalis [7] = experiment: Antibacterial activity against Enterococcus faecalis CIP 103214 after 18 hrs by agar dilution method; conditions: CIP 103214, 18 h; outline: as §1
Enterococcus faecalis [8] = experiment: Antibacterial activity against Enterococcus faecalis CIP 104676 after 18 hrs by agar dilution method; conditions: CIP 104676, 18 h; outline: as §1
Enterococcus faecalis [9] = experiment: Antibacterial activity against Enterococcus faecalis N491 after 18 hrs by agar dilution method; conditions: N491, 18 h; outline: as §1
Enterococcus faecalis [10] = experiment: Antibacterial activity against Enterococcus faecalis N518 after 18 hrs by agar dilution method; conditions: N518, 18 h; outline: as §1
Enterococcus faecalis [11] = experiment: Antibacterial activity against Enterococcus faecalis N520 after 18 hrs by agar dilution method; conditions: N520, 18 h; outline: as §1
Enterococcus faecium [12] = experiment: Antibacterial activity against Enterococcus faecium CIP 103014 after 18 hrs by agar dilution method; conditions: CIP 103014, 18 h; outline: as §1
Enterococcus faecium [13] = experiment: Antibacterial activity against Enterococcus faecium CIP 107387 after 18 hrs by agar dilution method; conditions: CIP 107387, 18 h; outline: as §1
Enterococcus faecium [14] = experiment: Antibacterial activity against Enterococcus faecium N490 after 18 hrs by agar dilution method; conditions: N490, 18 h; outline: as §1
Enterococcus faecium [15] = experiment: Antibacterial activity against Enterococcus faecium N507 after 18 hrs by agar dilution method; conditions: N507, 18 h; outline: as §1
Enterococcus faecium [16] = experiment: Antibacterial activity against Enterococcus faecium N733 after 18 hrs by agar dilution method; conditions: N733, 18 h; outline: as §1
Enterococcus faecium [17] = experiment: Antibacterial activity against Enterococcus faecium N823 after 18 hrs by agar dilution method; conditions: N823, 18 h; outline: as §1
Enterococcus gallinarum [18] = experiment: Antibacterial activity against Enterococcus gallinarum CIP 105985 after 18 hrs by agar dilution method; conditions: CIP 105985, 18 h; outline: as §1
Enterococcus gallinarum [19] = experiment: Antibacterial activity against Enterococcus gallinarum N489 after 18 hrs by agar dilution method; conditions: N489, 18 h; outline: as §1
Enterococcus gallinarum [20] = experiment: Antibacterial activity against Enterococcus gallinarum N492 after 18 hrs by agar dilution method; conditions: N492, 18 h; outline: as §1
Enterococcus hirae = experiment: Antibacterial activity against Enterococcus hirae CIP 5855 after 18 hrs by agar dilution method; conditions: CIP 5855, 18 h; outline: as §1
Listeria innocua = experiment: Antibacterial activity against Listeria innocua E044 after 18 hrs by agar dilution method; conditions: E044, 18 h; outline: as §1
Listeria monocytogenes [21] = experiment: Antibacterial activity against Listeria monocytogenes CIP 103575 after 18 hrs by agar dilution method; conditions: CIP 103575, 18 h; outline: as §1
Listeria monocytogenes [22] = experiment: Antibacterial activity against Listeria monocytogenes N783 after 18 hrs by agar dilution method; conditions: N783, 18 h; outline: as §1
Listeria monocytogenes [23] = experiment: Antibacterial activity against Listeria monocytogenes N836 after 18 hrs by agar dilution method; conditions: N836, 18 h; outline: as §1
Listeria monocytogenes [24] = experiment: Antibacterial activity against Listeria monocytogenes N851 after 18 hrs by agar dilution method; conditions: N851, 18 h; outline: as §1
Staphylococcus aureus [25] = experiment: Antibacterial activity against Staphylococcus aureus ATCC 25923 after 18 hrs by agar dilution method; conditions: ATCC 25923, 18 h; outline: as §1
Staphylococcus aureus [26] = experiment: Antibacterial activity against Staphylococcus aureus ATCC 9144 oxford after 18 hrs by agar dilution method; outline: as §1
Staphylococcus aureus [27] = experiment: Antibacterial activity against Staphylococcus aureus CIP 483 after 18 hrs by agar dilution method; conditions: CIP 483, 18 h; outline: as §1
Staphylococcus aureus [28] = experiment: Antibacterial activity against Staphylococcus aureus CIP 53154 after 18 hrs by agar dilution method; conditions: CIP 53154, 18 h; outline: as §1
Staphylococcus aureus [29] = experiment: Antibacterial activity against Staphylococcus aureus CIP 53156 after 18 hrs by agar dilution method; conditions: CIP 53156, 18 h; outline: as §1
Staphylococcus aureus [30] = experiment: Antibacterial activity against Staphylococcus aureus CIP 5710 after 18 hrs by agar dilution method; conditions: CIP 5710, 18 h; outline: as §1
Staphylococcus aureus [31] = experiment: Antibacterial activity against Staphylococcus aureus CIP 7625 after 18 hrs by agar dilution method; conditions: CIP 7625, 18 h; outline: as §1
Staphylococcus aureus [32] = experiment: Antibacterial activity against Staphylococcus aureus CRBIP 2121 after 18 hrs by agar dilution method; conditions: CRBIP 2121, 18 h; outline: as §1
[33] = system: Staphylococcus epidermidis; experiment: Antibacterial activity against Staphylococcus epidermidis CIP 53124 after 18 hrs by agar dilution method; conditions: CIP 53124, 18 h; outline: as §1
[34] = system: Staphylococcus haemolyticus; experiment: Antibacterial activity against Staphylococcus haemolyticus CIP 8156 after 18 hrs by agar dilution method; conditions: CIP 8156, 18 h; outline: as §1
[35] = system: Staphylococcus intermedius; experiment: Antibacterial activity against Staphylococcus intermedius N987 after 18 hrs by agar dilution method; conditions: N987, 18 h; outline: as §1
[36] = system: Staphylococcus lugdunensis; experiment: Antibacterial activity against Staphylococcus lugdunensis ATCC 43809 after 18 hrs by agar dilution method; conditions: ATCC 43809, 18 h; outline: as §1
[37] = system: Staphylococcus saprophyticus; experiment: Antibacterial activity against Staphylococcus saprophyticus CIP 76125 after 18 hrs by agar dilution method; conditions: CIP 76125, 18 h; outline: as §1
[38] = system: Staphylococcus saprophyticus; experiment: Antibacterial activity against Staphylococcus saprophyticus E260 after 18 hrs by agar dilution method; conditions: E260, 18 h; outline: as §1
Mammaliicoccus sciuri = experiment: Antibacterial activity against Staphylococcus sciuri N993 after 18 hrs by agar dilution method; conditions: N993, 18 h; outline: as §1
Streptococcus agalactiae = experiment: Antibacterial activity against Streptococcus agalactiae CIP 103227 after 18 hrs by agar dilution method; conditions: ATCC 13813, 18 h; outline: as §1
MRC5 [39] = experiment: Cytotoxicity against human MRC5 cells assessed as growth inhibition at 10^-5 M after 72 hrs by MTS assay relative to control; conditions: MRC5, 72 h, read-out: GI
Outline: (§2)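 Cells from ATCC; HCT-116 grown in RPMI 1640 and MRC5 in DMEM, each with 10% FCS and 1% glutamine, 37 °C, 5% CO2. Seeded at 2.5 × 10^3 cells/well, cultured 24 h, then exposed to compounds at 1 and 10 μM final for 72 h. MTS read-out, absorbance 490 nm; percent index from treated/control OD490 × 100, three experiments.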

MRC5 [40] = experiment: Cytotoxicity against human MRC5 cells assessed as growth inhibition at 10^-6 M after 72 hrs by MTS assay relative to control; conditions: MRC5, 72 h, read-out: GI; outline: as §2
HCT-116 [41] = experiment: Cytotoxicity against human HCT116 cells assessed as growth inhibition at 10^-5 M after 72 hrs by MTS assay relative to control; conditions: HCT-116, 72 h, read-out: GI; outline: as §2
HCT-116 [42] = experiment: Cytotoxicity against human HCT116 cells assessed as growth inhibition at 10^-6 M after 72 hrs by MTS assay relative to control; conditions: HCT-116, 72 h, read-out: GI; outline: as §2

`C=C1CC[C@H]2C(C)(C)CCC[C@]2(C)[C@H]1C[C@@H](O)C1=CC(=O)OC1` gave an MIC (Bacillus cereus [1]) of at most 188 µM, an MIC (Bacillus cereus [2]) of at most 188 µM and an MIC (Bacillus cereus [3]) of at most 188 µM. For the same molecule, the MIC (Bacillus cereus [4]) was at most 188 µM, the MIC (Bacillus spizizenii) was over 188 µM and the MIC (Corynebacterium striatum) was over 188 µM. For the same molecule, the MIC (Enterococcus avium) was over 188 µM, the MIC [5] was over 188 µM and the MIC [6] was over 188 µM. It also gave an MIC (Enterococcus durans) of 50 µM (≈ 15.9 µg/mL), an MIC (Enterococcus faecalis [7]) of 50 µM (≈ 15.9 µg/mL) and an MIC (Enterococcus faecalis [8]) of 50 µM (≈ 15.9 µg/mL). The MIC (Enterococcus faecalis [9]) was 50 µM (≈ 15.9 µg/mL), the MIC (Enterococcus faecalis [10]) was 50 µM (≈ 15.9 µg/mL) and the MIC (Enterococcus faecalis [11]) was 50 µM (≈ 15.9 µg/mL). For the same molecule, the MIC (Enterococcus faecium [12]) was over 188 µM, the MIC (Enterococcus faecium [13]) was over 188 µM and the MIC (Enterococcus faecium [14]) was at most 188 µM. The MIC (Enterococcus faecium [15]) was 50 µM (≈ 15.9 µg/mL), the MIC (Enterococcus faecium [16]) was 50 µM (≈ 15.9 µg/mL) and the MIC (Enterococcus faecium [17]) was 50 µM (≈ 15.9 µg/mL). For the same molecule, the MIC (Enterococcus gallinarum [18]) was over 188 µM, the MIC (Enterococcus gallinarum [19]) was over 188 µM and the MIC (Enterococcus gallinarum [20]) was over 188 µM. It also gave an MIC (Enterococcus hirae) of over 188 µM, an MIC (Listeria innocua) of over 188 µM and an MIC (Listeria monocytogenes [21]) of over 188 µM. For the same molecule, the MIC (Listeria monocytogenes [22]) was over 188 µM, the MIC (Listeria monocytogenes [23]) was over 188 µM and the MIC (Listeria monocytogenes [24]) was over 188 µM. It also gave an MIC (Staphylococcus aureus [25]) of over 188 µM, an MIC (Staphylococcus aureus [26]) of over 188 µM and an MIC (Staphylococcus aureus [27]) of over 188 µM. For the same molecule, the MIC (Staphylococcus aureus [28]) was over 188 µM, the MIC (Staphylococcus aureus [29]) was over 188 µM and the MIC (Staphylococcus aureus [30]) was over 188 µM. The MIC (Staphylococcus aureus [31]) was over 188 µM, the MIC (Staphylococcus aureus [32]) was over 188 µM and the MIC [33] was over 188 µM. The MIC [34] was over 188 µM, the MIC [35] was over 188 µM and the MIC [36] was over 188 µM. It also gave an MIC [37] of over 188 µM, an MIC [38] of over 188 µM and an MIC (Mammaliicoccus sciuri) of over 188 µM. It also gave an MIC (Streptococcus agalactiae) of 50 µM (≈ 15.9 µg/mL), an inhibition of growth at 10 µM (MRC5 [39]) of 86% and an inhibition of growth at 1 µM (MRC5 [40]) of 34%. The inhibition of growth at 10 µM (HCT-116 [41]) was 68% and the inhibition of growth at 1 µM (HCT-116 [42]) was 3%.
